46 molecules from ChEMBL document CHEMBL4837214, “Design, synthesis, and biological evaluation of novel tetrahydroprotoberberine derivatives to reduce SREBPs expression for the treatment of hyperlipidemia” (Eur J Med Chem, 2021) can be followed below.

The test system of assay [1] is HepG2. Description: Cytotoxicity against human HepG2 cells assessed as reduction in cell viability at 10 uM after 24 hrs by CCK8 assay. The format is functional. Background: Tetrazolium dyes change colour on reduction, which living cells bring about.
Assay [2] has as its system HepG2. Description: Down regulation of intracellular TC level in human HepG2 cells at 10 uM measured after 24 hrs. The format is functional, cell-based. Put shortly: (§1)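 HepG2 cells grown in six-well plates and exposed 24 h to compound at […]. Cells collected in PBS and sonicated (5 s on, 10 s off, 60 s total). Total cholesterol or triglyceride measured with a colorimetric determination kit.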

Assay [3] deals with HepG2. Description: Down regulation of intracellular TG level in human HepG2 cells at 10 uM measured after 24 hrs. The format is functional, cell-based. The essentials:
as §1

Calls of active or inactive are those of the source. No cut-off for these calls is given here.

For `COc1ccc2c(c1OC(=O)C1CCCCC1)CN1CCc3cc4c(cc3C1C2)OCO4` (centres undefined), in the assay on HepG2 [1], the Activity was 90.7%.
The same measure, in the same setting: the result for `COc1cc2c(cc1OC)C1Cc3ccc(OC)c(OC(=O)c4cccc(C)c4)c3CN1CC2` (centres undefined) reads 84.3%.
On to `COc1cc2c(cc1OC)C1Cc3ccc(OC)c(OC(=O)c4ccc(F)cc4)c3CN1CC2` (centres undefined), for which the Activity with HepG2 [1] is 95.1%.
The same measure, in the same setting: the result for `CCCC(CCC)C(=O)Oc1c(OC)ccc2c1CN1CCc3cc(OC)c(OC)cc3C1C2` (centres undefined) reads 97.9%; that for `COc1cc2c(cc1OC)C1Cc3ccc(OC)c(OS(=O)(=O)c4cc(C)ccc4C)c3CN1CC2` (centres undefined), 81.4%.
Regarding `CCOc1ccccc1C(=O)Oc1c(OC)ccc2c1CN1CCc3cc4c(cc3C1C2)OCO4` (centres undefined), the Activity with HepG2 [1] is on record as 96%.
On to `CCCS(=O)(=O)Oc1c(OC)ccc2c1CN1CCc3cc(OC)c(OC)cc3C1C2` (centres undefined), for which the Activity with HepG2 [1] worked out at 80.2%.
On the same count and under the same terms, the result for `COc1ccc2c(c1OS(=O)(=O)c1cc(C)ccc1C)CN1CCc3cc4c(cc3C1C2)OCO4` (centres undefined) reads 84.5%; that for `C/C=C/C(=O)Oc1c(OC)ccc2c1CN1CCc3cc4c(cc3C1C2)OCO4` (centres undefined), 84.3%; that for `COc1cc2c(cc1OC)C1Cc3ccc(OC)c(OS(=O)(=O)c4ccccc4[N+](=O)[O-])c3CN1CC2` (centres undefined), 84.8%.
As to `C=C(C)C(=O)Oc1c(OC)ccc2c1CN1CCc3cc(OC)c(OC)cc3C1C2` (centres undefined), the Activity with HepG2 [1] was 95.4%.
Turning to `COc1cc2c(cc1OC)C1Cc3ccc(OC)c(OC(=O)C(C)(C)CCl)c3CN1CC2` (centres undefined), in the assay on HepG2 [1], the Activity turned out to be 91.2%.
Still for that read-out and setting: the result for `COc1cc2c(cc1OC)C1Cc3ccc(OC)c(OS(=O)(=O)c4c(C)cc(C)cc4C)c3CN1CC2` (centres undefined) reads 73.3%.
Take `CCCOc1c(OC)ccc2c1CN1CCc3cc4c(cc3C1C2)OCO4` (centres undefined): the Activity in the assay on HepG2 [1] is on record as 101.5%. Moreover, the outcome in the assay with HepG2 [2] and with HepG2 [3] was Active.
Regarding `COc1ccc2c(c1OS(=O)(=O)c1ccc(F)cc1)CN1CCc3cc4c(cc3C1C2)OCO4` (centres undefined), the Activity in the assay with HepG2 [1] was found to be 86.8%.
On the same count and under the same terms, the result for `COc1ccc2c(c1OC(=O)c1cccc(C)c1)CN1CCc3cc4c(cc3C1C2)OCO4` (centres undefined) reads 90.1%.
As to `COc1cc2c(cc1OC)C1Cc3ccc(OC)c(OS(=O)(=O)c4c(C(C)C)cc(C(C)C)cc4C(C)C)c3CN1CC2` (centres undefined), the Activity with HepG2 [1] is recorded as 91.1%. In addition, the outcome in the assay on HepG2 [2] and in the assay on HepG2 [3] was Active.
As to `COc1ccc2c(c1OC(=O)C13CC4CC(CC(C4)C1)C3)CN1CCc3cc4c(cc3C1C2)OCO4` (centres undefined), the Activity in the assay with HepG2 [1] is given as 80.2%.
With `C/C=C/C(=O)Oc1c(OC)ccc2c1CN1CCc3cc(OC)c(OC)cc3C1C2` (centres undefined), in the assay with HepG2 [1], the Activity was 81.7%.
As for `COc1ccc2c(c1OC(=O)c1ccco1)CN1CCc3cc4c(cc3C1C2)OCO4` (centres undefined), the Activity in the assay on HepG2 [1] came out at 83.9%.
On to `COc1ccc2c(c1OS(=O)(=O)c1ccc(Cl)c([N+](=O)[O-])c1)CN1CCc3cc4c(cc3C1C2)OCO4` (centres undefined), for which, in the assay with HepG2 [1], the Activity came to 93.4%.
Take `COc1ccc2c(c1OC(=O)c1ccc(F)cc1)CN1CCc3cc4c(cc3C1C2)OCO4` (centres undefined): the Activity in the assay on HepG2 [1] came to 85.6%.
As to `CCOc1ccccc1C(=O)Oc1c(OC)ccc2c1CN1CCc3cc(OC)c(OC)cc3C1C2` (centres undefined), the Activity in the assay with HepG2 [1] is 84.6%.
Turning to `CCCCOc1c(OC)ccc2c1CN1CCc3cc4c(cc3C1C2)OCO4` (centres undefined), in the assay with HepG2 [1], the Activity is listed as 98.1%. Also, in the assay on HepG2 [3], the result was Active.
In the case of `COc1ccc2c(c1OS(=O)(=O)c1c(C)cc(C)cc1C)CN1CCc3cc4c(cc3C1C2)OCO4` (centres undefined), the Activity with HepG2 [1] is reported as 80.7%.
For `CCOc1c(OC)ccc2c1CN1CCc3cc4c(cc3C1C2)OCO4` (centres undefined), in the assay on HepG2 [1], the Activity worked out at 87.7%.
For the molecule `COc1ccc2c(c1OC(=O)c1cccc(Br)c1)CN1CCc3cc4c(cc3C1C2)OCO4` (centres undefined), the Activity in the assay with HepG2 [1] is recorded as 85%.
On to `COc1cc2c(cc1OC)C1Cc3ccc(OC)c(OS(=O)(=O)c4ccc(Cl)c([N+](=O)[O-])c4)c3CN1CC2` (centres undefined), for which, in the assay with HepG2 [1], the Activity was found to be 94.7%.
Take `COc1cc2c(cc1OC)C1Cc3ccc(OC)c(OS(=O)(=O)c4cccs4)c3CN1CC2` (centres undefined): in the assay on HepG2 [1], the Activity was 89.2%.
`COc1cc2c(cc1OC)C1Cc3ccc(OC)c(OC(=O)c4ccco4)c3CN1CC2` (centres undefined): in the assay with HepG2 [1], the Activity was 80.9%.
In the case of `COc1ccc2c(c1OC(=O)c1ccc(CCl)cc1)CN1CCc3cc4c(cc3C1C2)OCO4` (centres undefined), in the assay on HepG2 [1], the Activity is 97.8%.
Still for that read-out and setting: next, `COc1ccc2c(c1OS(=O)(=O)c1cccs1)CN1CCc3cc4c(cc3C1C2)OCO4` (centres undefined): 93.4%; `COc1ccc2c(c1OC(=O)C1CC1)CN1CCc3cc4c(cc3C1C2)OCO4` (centres undefined): 90.7%; `COc1cc2c(cc1OC)C1Cc3ccc(OC)c(OC(=O)C45CC6CC(CC(C6)C4)C5)c3CN1CC2` (centres undefined): 99.3%.
For `COc1ccc2c(c1OCc1cc(F)ccc1F)CN1CCc3cc4c(cc3C1C2)OCO4` (centres undefined), the Activity in the assay with HepG2 [1] amounted to 87.7%.
As for `COc1ccc2c(c1OCc1ccc([N+](=O)[O-])cc1)CN1CCc3cc4c(cc3C1C2)OCO4` (centres undefined), the outcome in the assay with HepG2 [2] and in the assay with HepG2 [3] was Active.
Turning to `COc1cc2c(cc1OC)C1Cc3ccc(OC)c(OC(=O)C4CC4)c3CN1CC2` (centres undefined), the Activity with HepG2 [1] stood at 91.2%. Also, the result with HepG2 [2] and in the assay with HepG2 [3] was Active.
`COc1cc2c(cc1OC)C1Cc3ccc(OC)c(OC(=O)C4CCCCC4)c3CN1CC2` (centres undefined): the Activity in the assay on HepG2 [1] came to 85.5%.
With `COc1cc2c(cc1OC)C1Cc3ccc(OC)c(OS(=O)(=O)c4ccc(F)cc4)c3CN1CC2` (centres undefined), the Activity with HepG2 [1] is 93.4%.
On to `CCS(=O)(=O)Oc1c(OC)ccc2c1CN1CCc3cc(OC)c(OC)cc3C1C2` (centres undefined), for which the Activity in the assay with HepG2 [1] was 87.7%.
For the molecule `COc1ccc2c(c1OC(=O)C(C)(C)CCl)CN1CCc3cc4c(cc3C1C2)OCO4` (centres undefined), the Activity in the assay with HepG2 [1] was 99.6%.
In the case of `COc1ccc2c(c1OS(=O)(=O)c1ccccc1[N+](=O)[O-])CN1CCc3cc4c(cc3C1C2)OCO4` (centres undefined), the Activity with HepG2 [1] stood at 88.8%.
Consider `COc1cc2c(cc1OC)C1Cc3ccc(OC)c(OC(=O)c4cccc(Br)c4)c3CN1CC2` (centres undefined), for which, in the assay with HepG2 [1], the Activity is 80.2%.
In the case of `COc1cc2c(cc1OC)C1Cc3ccc(OC)c(OS(=O)(=O)c4ccc(Br)cc4)c3CN1CC2` (centres undefined), in the assay on HepG2 [1], the Activity is 86.5%.
The same measure, in the same setting: next, `COc1cc2c(cc1OC)C1Cc3ccc(OC)c(OC(=O)c4ccc(CCl)cc4)c3CN1CC2` (centres undefined): 88.3%.
The same measure, in the same setting: the result for `COc1ccc2c(c1OS(=O)(=O)c1c(C(C)C)cc(C(C)C)cc1C(C)C)CN1CCc3cc4c(cc3C1C2)OCO4` (centres undefined) reads 92.8%.
